Drawing on ChEMBL document CHEMBL1141277, “New phenylpropenoids, bis(1-phenylethyl)phenols, bisquinolinone alkaloid, and anti-inflammatory constituents from Zanthoxylum integrifoliolum” (J Nat Prod, 2007), this text covers IC50 for 19 compounds.

For orientation: IC50 means the concentration that inhibits the measured activity by half.

Bounds are passed on as bounds.

The test system of the experiment is Neutrophil. Nature of the experiment: Antiinflammatory activity in human neutrophils assessed as fMLP-induced superoxide release after 5 mins by spectrometry. The class given is functional, cell-based. The method in brief: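 Neutrophils isolated from venous blood of healthy volunteers (20–35 years) by double-gradient Ficoll–Hypaque centrifugation, with hypotonic lysis of red cells. Cells at 1 × 10^6 cells/mL pretreated with test agents (100 µmol/L) at 37 °C for 5 min. Then stimulated with fMLP (1 µmol/L) with ferricytochrome c (0.5 mg/mL). Extracellular O2•– read continuously at 550 nm. Inhibition % = [(control−resting)−(compound−resting)]/(control−resting) × 100.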
In the case of `COc1cc2ccc(=O)oc2c(OC)c1OC` [FRAXIDIN METHYL ETHER], the IC50 was 47.1 µM.

Regarding `CC(C)(O)[C@H](O)COc1ccc(/C=C/CO)cc1`, the IC50 was 32.5 µM.

Turning to `COc1cc(C=O)cc(OC)c1O` [SYRINGALDEHYDE], the IC50 was over 100 µM.

In the case of `COc1cc([C@H]2Oc3c(OC)cc(/C=C/C=O)cc3[C@@H]2CO)ccc1O`, the IC50 worked out at 31.9 µM.

In the case of `CC(C)=CCc1cc(/C=C/CO)ccc1O`, the IC50 stood at 75.1 µM.

As to `Cn1c(=O)c2c(c3ccccc31)O[C@]1(C)C[C@@H]3c4c(c5ccccc5[nH]c4=O)OC(C)(C)[C@H]3[C@H]2C1`, the IC50 was over 100 µM.

With `COc1cc2oc(=O)ccc2cc1O` [ISOSCOPOLETIN], the IC50 amounted to 77.5 µM.

Take `Cn1c(=O)c2c(c3ccccc31)OC(C)(C)C=C2`: the half-maximal inhibitory concentration (IC50) was 4.28 µM.

Turning to `Cn1c(=O)c2c(c3ccccc31)OC(C)(C)[C@@H]1[C@@H]2C[C@]2(C)C[C@H]1c1c(c3ccccc3n(C)c1=O)O2` [PARAENSIDIMERIN C], the IC50 was over 100 µM.

Turning to `COc1cc(/C=C/CO)ccc1OCC=C(C)C`, the IC50 was over 100 µM.

Turning to `COc1cc([C@@H]2Oc3c(OC)cc(/C=C/CO)cc3[C@H]2CO)cc(OC)c1O`, the IC50 is 11.8 µM.

Take `C[C@H](c1ccccc1)c1cccc([C@@H](C)c2ccccc2)c1O`: the IC50 is over 100 µM.

For the compound `CC(C)Cc1ccc(C(C)C(=O)O)cc1` (centres undefined) [IBUPROFEN], the IC50 worked out at 32.5 µM.

In the case of `COc1c2ccoc2nc2c(OC)cccc12` [GAMMA-FAGARINE], the IC50 is over 100 µM.

As to `CC(C)=CCOc1ccc(/C=C/CO)cc1` [EVOFOLIN C], the IC50 came out at 9.64 µM.

Turning to `COc1c2[nH]c3occc3c(OC)c-2ccc1=O` [HAPLOPINE], the IC50 was 57.3 µM.

Consider `COc1cc2ccc(=O)oc2cc1OC` [SCOPARONE], for which the IC50 was over 100 µM.

Consider `CC(c1ccccc1)c1ccc(O)c(C(C)c2ccccc2)c1` (centres undefined), for which the IC50 is over 100 µM.

`COc1cc([C@H]2Oc3c(OC)cc(/C=C/C=O)cc3[C@@H]2CO)cc(OC)c1O`: the half-inhibitory concentration (IC50) came out at 19.3 µM.
